Experimental data from different studies.
Protocols differ between the studies behind these lines.
Matrix: plasma

`C[C@H]1CN(c2ccc(C3CCC(=O)NC3=O)cc2F)CCN1CC12CCC(NS(=O)(=O)c3ccc(Nc4ncc(C(F)(F)F)c(N5CCC[C@](C)(O)C5)n4)c(F)c3)(CC1)CO2` (some centres unmarked) has a half-life of 3.4 h (rat; intravenous, 2 mg/kg).
`CCONC(=O)N1CCC[C@H](C(=O)NCc2nc(-c3ccc(C#N)cc3)cs2)C1` has a half-life of 2.2 h (male Sprague-Dawley rat; intravenous, 1 mg/kg).
For `Cn1c(=O)c2[nH]cnc2n(C)c1=O`, the half-life was 4.81 h (male Sprague-Dawley rat; intravenous, 11.25 mg/kg).
`CC(C)(N)COCC(=O)N1CCC[C@H](C(=O)NCc2nc(-c3ccc(C(F)(F)F)cc3)cs2)C1` has a half-life of 7.3 h (male Sprague-Dawley rat; oral, 3 mg/kg).
`C[C@H]1Oc2cc(cnc2N)-c2c(nn(C)c2C#N)CN(C)C(=O)c2ccc(F)cc21` gave a half-life of 4.05 h (Sprague-Dawley rat; intravenous, 1 mg/kg, single dose).
With `Cc1cc(S(=O)(=O)NC2CC(N3CCN(CC4CCN(c5ccc6c(c5F)n(C)c(=O)n6C5CCC(=O)NC5=O)CC4)CC3)C2)ccc1Nc1ncc(C(F)(F)F)c(N2CCCC(C)(O)C2)n1` (centres unmarked) the half-life was 7.2 h (rat; intravenous, 2 mg/kg).
`CCOCC(=O)N1CCC[C@H](C(=O)NCc2nc(-c3ccc(C)nc3)cs2)C1` gave a half-life of 2.1 h (male Sprague-Dawley rat; intravenous, 1 mg/kg).
For `Cc1nc(Nc2ncc(C(=O)Nc3c(C)cccc3Cl)s2)cc(N2CC[C@@H](N)C2)n1`, the half-life was 2.8 h (male Sprague-Dawley rat; intravenous, 1 mg/kg).
`Cc1cc2c(C(N)=O)cccc2n1-c1nc2c(c(NCc3ccccc3)n1)CCCN2` has a half-life of 1.2 h (male Sprague-Dawley rat; oral, 10 mg/kg, single dose).
The half-life of `CNS(=O)(=O)c1ccc(Nc2ncc(C(F)(F)F)c(N3CCC(C)(O)CC3)n2)c(C)c1` is reported as 0.7 h (rat; intravenous, 2 mg/kg).
`CCCCC(=O)Nc1ccc(-c2ccc3ncn(CCC)c(=O)c3c2)cn1` has a half-life of 1.09 h (male rat; oral, 10 mg/kg).
With `COc1ccc(-c2coc3cc(O)cc(O)c3c2=O)cc1` the half-life was 0.19 h (rat; intravenous, 2 mg/kg).
With `Cc1cc(S(=O)(=O)N[C@H]2CC[C@H](N3CCN(CC4CCN(c5cccc6c5n(C)c(=O)n6C5CCC(=O)NC5=O)CC4)CC3)CC2)ccc1Nc1ncc(C(F)(F)F)c(N2CCC[C@](C)(O)C2)n1` (some centres unmarked) the half-life was 4.3 h (rat; intravenous, 2 mg/kg).
With `COc1nc(-c2cccc(-c3ccccc3)c2C)ccc1CNCCNC(=O)CCCCCCCCCCC(=O)N1CCN(CCNC(=O)c2cc3c(=O)n4cccc(C)c4nc3n(CCc3cccs3)c2=N)CC1` the half-life was 5.8 h (male Sprague-Dawley rat; intravenous, 2 mg/kg).
